Laboratory results as given in ChEMBL document CHEMBL3124928, “Synthesis, antileishmanial activity and docking study of N'-substitutedbenzylidene-2-(6,7-dihydrothieno[3,2-c]pyridin-5(4H)-yl)acetohydrazides” (Bioorg Med Chem Lett, 2014).
Converted amounts (≈) assume the structure as drawn. The source made the active and inactive calls. The rule behind the calls is not given here.

Assays:
Aspergillus niger = assay: Antifungal activity against Aspergillus niger NCIM 1196 by standard agar method; format: functional
Outline: (§1)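 MIC determined by standard agar method, with dimethyl sulfoxide as solvent control.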

Candida albicans = assay: Antifungal activity against Candida albicans NCIM 3471 by standard agar method; format: functional; outline: as §1
Bacillus subtilis [1] = assay: Antibacterial activity against Bacillus subtilis NCIM 2063 by standard agar method; format: functional; outline: as §1
Staphylococcus aureus [2] = assay: Antibacterial activity against Staphylococcus aureus NCIM 2901 by standard agar method; format: functional; outline: as §1
Pseudomonas aeruginosa [3] = assay: Antibacterial activity against Pseudomonas aeruginosa NCIM 2036 by standard agar method; format: functional; outline: as §1
Escherichia coli = assay: Antibacterial activity against Escherichia coli NCIM 2256 by standard agar method; format: functional; outline: as §1
HeLa = assay: Cytotoxicity against human HeLa cells up to 300 ug/ml after 72 hrs by MTT assay; format: cell-based
Leishmania donovani = assay: Antileishmanial activity against Leishmania donovani NHOM/IN/80/DD8 promastigotes assessed as decrease in parasite growth after 72 hrs by MTT assay; format: functional, organism-based; settings: NHOM/IN/80/DD8, 72 h
Outline: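 Cultured promastigotes were used, and viability was read by a modified MTT assay, with formazan yield taken as proportional to metabolically active cells. IC50 is the concentration cutting cell growth by 50%, found by graphic interpolation.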

Bacillus subtilis [4] = assay: Antibacterial activity against Bacillus subtilis NCIM 2063 up to 300 ug/ml by standard agar method; format: functional, organism-based
Pseudomonas aeruginosa [5] = assay: Antibacterial activity against Pseudomonas aeruginosa NCIM 2036 up to 300 ug/ml by standard agar method; format: functional, organism-based
Staphylococcus aureus [6] = assay: Antibacterial activity against Staphylococcus aureus NCIM 2901 up to 300 ug/ml by standard agar method; format: functional, organism-based

Compound	MIC (Aspergillus niger)	MIC (Candida albicans)	MIC (Bacillus subtilis [1])	MIC (Staphylococcus aureus [2])	MIC (Pseudomonas aeruginosa [3])	MIC (Escherichia coli)	Activity (HeLa)	IC50 (Leishmania donovani)	Activity (Bacillus subtilis [4])	Activity (Pseudomonas aeruginosa [5])	Activity (Staphylococcus aureus [6])
O=C(CN1CCc2sccc2C1)N/N=C/c1ccc(Cl)cc1	100 mg/L (≈ 300 µM)	100 mg/L (≈ 300 µM)	100 mg/L (≈ 300 µM)	50 mg/L (≈ 150 µM)	50 mg/L (≈ 150 µM)	25 mg/L (≈ 74.9 µM)	Non-toxic	738 µM	–	–	–
CN(C)c1ccc(/C=N/NC(=O)CN2CCc3sccc3C2)cc1	100 mg/L (≈ 292 µM)	40 mg/L (≈ 117 µM)	–	100 mg/L (≈ 292 µM)	–	50 mg/L (≈ 146 µM)	Non-toxic	274 µM	inactive	inactive	–
N#Cc1ccc(/C=N/NC(=O)CN2CCc3sccc3C2)cc1	140 mg/L (≈ 432 µM)	80 mg/L (≈ 247 µM)	–	250 mg/L (≈ 771 µM)	150 mg/L (≈ 462 µM)	100 mg/L (≈ 308 µM)	Non-toxic	694 µM	inactive	–	–
COc1cccc(N)c1/C=N/NC(=O)CN1CCc2sccc2C1	140 mg/L (≈ 406 µM)	60 mg/L (≈ 174 µM)	–	275 mg/L (≈ 798 µM)	–	175 mg/L (≈ 508 µM)	Non-toxic	722 µM	inactive	inactive	–
O=C(CN1CCc2sccc2C1)N/N=C/c1ccccc1Cl	120 mg/L (≈ 359 µM)	60 mg/L (≈ 180 µM)	100 mg/L (≈ 300 µM)	100 mg/L (≈ 300 µM)	125 mg/L (≈ 374 µM)	25 mg/L (≈ 74.9 µM)	Non-toxic	296 µM	–	–	–
N=C(N)c1ccc(OCCCCCOc2ccc(C(=N)N)cc2)cc1 [PENTAMIDINE]	–	–	–	–	–	–	–	16.1 µM	–	–	–
O=C(CN1CCc2sccc2C1)N/N=C/c1c(Cl)cccc1Cl	160 mg/L (≈ 434 µM)	80 mg/L (≈ 217 µM)	250 mg/L (≈ 679 µM)	250 mg/L (≈ 679 µM)	150 mg/L (≈ 407 µM)	50 mg/L (≈ 136 µM)	Non-toxic	645 µM	–	–	–
O=C(O)c1cn(C2CC2)c2cc(N3CCNCC3)c(F)cc2c1=O [CIPROFLOXACIN]	–	–	–	50 mg/L (≈ 151 µM)	–	25 mg/L (≈ 75.4 µM)	–	–	–	–	–
COc1ccc(OC)c(/C=N/NC(=O)CN2CCc3sccc3C2)c1	150 mg/L (≈ 417 µM)	25 mg/L (≈ 69.6 µM)	100 mg/L (≈ 278 µM)	75 mg/L (≈ 209 µM)	250 mg/L (≈ 696 µM)	125 mg/L (≈ 348 µM)	Non-toxic	689 µM	–	–	–
O=C(CN1CCc2sccc2C1)N/N=C/c1ccc(O)c(O)c1	75 mg/L (≈ 226 µM)	75 mg/L (≈ 226 µM)	–	–	150 mg/L (≈ 453 µM)	50 mg/L (≈ 151 µM)	Non-toxic	672 µM	inactive	–	inactive
Clc1ccc(COC(Cn2ccnc2)c2ccc(Cl)cc2Cl)c(Cl)c1 (stereo unspecified) [MICONAZOLE]	12.5 mg/L (≈ 30 µM)	25 mg/L (≈ 60.1 µM)	–	–	–	–	–	–	–	–	–
COc1ccc(/C=N/NC(=O)CN2CCc3sccc3C2)cc1OC	12.5 mg/L (≈ 34.8 µM)	37.5 mg/L (≈ 104 µM)	150 mg/L (≈ 417 µM)	150 mg/L (≈ 417 µM)	200 mg/L (≈ 556 µM)	150 mg/L (≈ 417 µM)	Non-toxic	619 µM	–	–	–
CC1(C)S[C@@H]2[C@H](NC(=O)[C@H](N)c3ccccc3)C(=O)N2[C@H]1C(=O)O [AMPICILLIN]	–	–	250 mg/L (≈ 715 µM)	250 mg/L (≈ 715 µM)	100 mg/L (≈ 286 µM)	100 mg/L (≈ 286 µM)	–	–	–	–	–
COc1ccc(/C=N/NC(=O)CN2CCc3sccc3C2)c(OC)c1	50 mg/L (≈ 139 µM)	25 mg/L (≈ 69.6 µM)	100 mg/L (≈ 278 µM)	75 mg/L (≈ 209 µM)	250 mg/L (≈ 696 µM)	125 mg/L (≈ 348 µM)	Non-toxic	737 µM	–	–	–
OC(Cn1cncn1)(Cn1cncn1)c1ccc(F)cc1F [FLUCONAZOLE]	10 mg/L (≈ 32.7 µM)	5 mg/L (≈ 16.3 µM)	–	–	–	–	–	–	–	–	–
